Test results: ChEMBL document CHEMBL1125311, “Inhibition of human leukocyte elastase. 4. Selection of a substituted cephalosporin (L-658,758) as a topical aerosol” (J Med Chem, 1992)
Blank lines part the entries; values can stand above or below the molecule they belong to.

Legend:
[1] = test system: Cricetinae gen. sp.; test: Compound was evaluated in vivo for inhibition of HLE-induced hemorrhage in hamster lung at 10 microg, 30 min after administration prior to HLE; assay type: functional, Cricetulus griseus
Outline: (§1)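 Hamster, intratracheal dosing of compound (per animal) 30 min before IT instillation of 50 μg HLE (50 units in Experimental); hemorrhage read 3 h later: lungs lavaged with saline, hemoglobin in lavage measured at 414 nm. Percent inhibition from drug-treated vs vehicle-treated hemorrhage; three animals per dose and time. Titration at 100, 30, 10, 3 μg/animal gives ED50.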

[2] = test system: Cricetinae gen. sp.; test: Compound was evaluated in vivo for inhibition of HLE-induced hemorrhage in hamster lung at 100 microg, 30 min after administration prior to HLE; assay type: functional, Cricetulus griseus; outline: as §1
[3] = target: T1, Neutrophil elastase (Homo sapiens) (UniProt P08246)
T1 sequence (whole entry): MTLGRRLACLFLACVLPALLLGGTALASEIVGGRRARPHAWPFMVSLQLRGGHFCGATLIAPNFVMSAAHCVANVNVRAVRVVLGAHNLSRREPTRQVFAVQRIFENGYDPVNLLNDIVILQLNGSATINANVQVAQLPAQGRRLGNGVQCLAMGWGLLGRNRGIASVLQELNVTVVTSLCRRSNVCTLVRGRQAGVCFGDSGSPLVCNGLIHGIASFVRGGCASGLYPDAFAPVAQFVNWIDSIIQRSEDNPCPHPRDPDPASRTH

[4] = test system: Cricetinae gen. sp.; test: Compound was evaluated in vivo for inhibition of HLE-induced hemorrhage in hamster lung at 30 microg, 30 min after administration prior to HLE; assay type: functional, Cricetulus griseus; outline: as §1
[5] = test system: Cricetinae gen. sp.; test: Compound was evaluated in vivo for inhibition of HLE-induced hemorrhage in hamster lung at 10 ug 30 min after administration prior to HLE; assay type: functional, Cricetulus griseus; outline: as §1
[6] = test system: Cricetinae gen. sp.; test: Compound was evaluated in vivo for inhibition of HLE-induced hemorrhage in hamster lung at 200 microg, 2 hr after administration prior to HLE; assay type: functional, Cricetulus griseus
Outline: (§2)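 Hamster duration protocol: 200 μg/animal given intratracheally 60, 120, 180 or 240 min before IT HLE instillation; hemorrhage scored after 3 h as hemoglobin (414 nm) in saline lung lavage, relative to vehicle-treated animals; three animals per point. T50 taken as time at which 50% inhibition is still obtained.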

[7] = test system: Cricetinae gen. sp.; test: Compound was evaluated in vivo for inhibition of HLE-induced hemorrhage in hamster lung at 200 microg, 3h after administration prior to HLE; assay type: functional, Cricetulus griseus; outline: as §2
[8] = test system: Cricetinae gen. sp.; test: Compound was evaluated in vivo for inhibition of HLE-induced hemorrhage in hamster lung at 100 microg 30 min after administration prior to HLE; assay type: functional, Cricetulus griseus; outline: as §1
[9] = test system: Cricetinae gen. sp.; test: Compound was evaluated in vivo for inhibition of HLE-induced hemorrhage in hamster lung at 30 ug 30 min after administration prior to HLE; assay type: functional, Cricetulus griseus; outline: as §1
[10] = test system: Cricetinae gen. sp.; test: Compound was evaluated in vivo for inhibition of HLE-induced hemorrhage in hamster lung at 200 microg 1 hr after administration prior to HLE; assay type: functional, Cricetulus griseus; outline: as §2
[11] = target: T2, Neutrophil elastase (Homo sapiens, UniProt P08246); test: In vitro inhibitory activity against human leukocyte elastase
T2 sequence (P08246 whole entry): T1 sequence (whole entry)

[12] = test system: Cricetinae gen. sp.; test: Compound was evaluated in vivo for inhibition of HLE-induced hemorrhage in hamster lung at 3 ug 30 min after administration prior to HLE; assay type: functional, Cricetulus griseus; outline: as §1
[13] = Half-life value of the compound.; assay type: ADME
Outline: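 Chemical stability: compound dissolved at 1 mg/mL in 0.5 M MOPS, pH 8.0, held at 25 °C in capped vial; aliquots quenched in 2% aqueous TFA and analysed by reverse-phase HPLC over one to two half-lives. Peak areas fit to first-order decay F(t)=A/2^(t/t1/2) to give t1/2.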

[14] = test system: Cricetinae gen. sp.; test: Compound was evaluated in vivo for inhibition of HLE-induced hemorrhage in hamster lung at 10microg, 30 min after administration prior to HLE; assay type: functional, Cricetulus griseus; outline: as §1
[15] = test system: Cricetinae gen. sp.; test: Compound was evaluated in vivo for inhibition of HLE-induced hemorrhage in hamster lung at 30microg, 30 min after administration prior to HLE; assay type: functional, Cricetulus griseus; outline: as §1
[16] = test system: Cricetinae gen. sp.; test: Compound was evaluated in vivo for inhibition of HLE-induced hemorrhage in hamster lung at 200 microg 4 hr after administration prior to HLE; assay type: functional, Cricetulus griseus; outline: as §2
[17] = test system: Cricetinae gen. sp.; test: Compound was evaluated in vivo for inhibition of HLE-induced hemorrhage in hamster lung at 200 microg 3h after administration prior to HLE; assay type: functional, Cricetulus griseus; outline: as §2
[18] = test system: Cricetinae gen. sp.; test: Compound was evaluated in vivo for inhibition of HLE-induced hemorrhage in hamster lung at 200 microg 2 hr after administration prior to HLE; assay type: functional, Cricetulus griseus; outline: as §2
[19] = test system: Cricetinae gen. sp.; test: Compound was evaluated in vivo for inhibition of HLE-induced hemorrhage in hamster lung at 100 microg, 30 min after administration; assay type: functional, Cricetulus griseus; outline: as §1
[20] = test system: Cricetinae gen. sp.; test: Compound was evaluated in vivo for inhibition of HLE-induced hemorrhage in hamster lung at 100 microg 30 min after administration; assay type: functional, Cricetulus griseus; outline: as §1
[21] = test system: Cricetinae gen. sp.; test: Inhibitory activity against Human Leukocyte Elastase by Lung Hemorrhage assay ( at 200 ug/animal); assay type: functional, Cricetulus griseus; outline: as §2
[22] = test system: Cricetinae gen. sp.; test: Inhibitory activity against Human Leukocyte Elastase by Lung Hemorrhage assay (Effective dose at 15 microg); assay type: functional, Cricetulus griseus
[23] = test system: Cricetinae gen. sp.; test: Inhibitory activity against Human Leukocyte Elastase by Lung Hemorrhage assay (at 30 min); assay type: functional, Cricetulus griseus
Outline: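 Hamster, intratracheal: test compound 100 μg/animal given 30 min before IT instillation of HLE (50 μg; text also says 50 units). Hemorrhage read 3 h after HLE: lungs lavaged with saline, hemoglobin measured at 414 nm. Percent inhibition from hemorrhage in drug-treated vs vehicle-treated animals; mean of three animals per dose and time.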

[24] = target: T2, Neutrophil elastase; test: Inhibitory activity against Human Leukocyte Elastase

- k obs / 1 [3]: 900 M⁻¹ s⁻¹
SMILES: CO[C@H]1C(=O)N2C(C(=O)N(C)[C@H](C)C(=O)O)=C(COC(C)=O)CS(=O)(=O)[C@H]12
- Inhibition [1]: 29%
- Inhibition [2]: 97%
- Inhibition [4]: 90%

- Ki [11]: 0.25 µM
- half-life [13]: 46 h
SMILES: CO[C@H]1C(=O)N2C(C(=O)N3CCCC3C(=O)O)=C(CSc3nc(=O)c(=O)[nH]n3C)CS(=O)(=O)[C@H]12 (some centres not stated)
- Inhibition [5]: 80%
- Inhibition [8]: 100%
- Inhibition [9]: 86%
- Inhibition [12]: 61%

- k obs / 1 [3]: 35200 M⁻¹ s⁻¹
- half-life [13]: 13 h
SMILES: CO[C@H]1C(=O)N2C(C(=O)N3CCOCC3)=C(COC(C)=O)CS(=O)(=O)[C@H]12
- Inhibition [19]: -21%

- Ki [11]: 6.1 µM
SMILES: CO[C@H]1C(=O)N2C(C(=O)N(CC(=O)O)Cc3ccccc3)=C(COC(C)=O)CS(=O)(=O)[C@H]12
- Inhibition [2]: 42%
- Inhibition [15]: 30%

- k obs / 1 [3]: 1400 M⁻¹ s⁻¹
- half-life [13]: 8 h
SMILES: CO[C@H]1C(=O)N2C(C(=O)N(C)CC(=O)O)=C(COC(C)=O)C(C)S(=O)(=O)[C@H]12 (some centres not stated)

- k obs / 1 [3]: 27000 M⁻¹ s⁻¹
- half-life [13]: 16 h
SMILES: CO[C@H]1C(=O)N2C(C(=O)N3CCCC3)=C(COC(C)=O)CS(=O)(=O)[C@H]12

- k obs / 1 [3]: 13400 M⁻¹ s⁻¹
- half-life [13]: 20 h
- IC50 [24]: 2 µM
SMILES: CO[C@H]1C(=O)N2C(C(=O)N3CCCC3)=C(CSc3nc(=O)c(=O)[nH]n3C)CS(=O)(=O)[C@H]12
- T50 [21]: 240 min
- Inhibition [5]: 30%
- ED50 [22]: 30 µg
- ED50 [23]: 20 µg
- Inhibition [8]: 95%
- Inhibition [9]: 60%
- Inhibition [16]: 50%
- Inhibition [17]: 64%
- Inhibition [10]: 88%
- Inhibition [18]: 87%

- Ki [11]: 43 µM
SMILES: CO[C@H]1C(=O)N2C(C(=O)N(C)CC(=O)O)=C(CSc3ccccn3)CS(=O)(=O)[C@H]12
- Inhibition [2]: 76%
- Inhibition [14]: 35%
- Inhibition [15]: 46%

The next lines start with the molecule.

SMILES: CO[C@H]1C(=O)N2C(C(=O)N(C)CC(=O)OC(C)(C)C)=C(CSc3nc(=O)c(=O)[nH]n3C)CS(=O)(=O)[C@H]12
- Inhibition [5]: 65%
- Inhibition [6]: 84%
- Inhibition [7]: 38%
- Inhibition [8]: 98%
- Inhibition [9]: 94%
- k obs / 1 [3]: 19300 M⁻¹ s⁻¹
- Inhibition [10]: 89%

SMILES: CO[C@H]1C(=O)N2C(C(=O)N(C)CC(=O)N(C)CCC(=O)O)=C(COC(C)=O)CS(=O)(=O)[C@H]12
- Inhibition [2]: 86%
- Inhibition [14]: 35%
- k obs / 1 [3]: 700 M⁻¹ s⁻¹
- Inhibition [15]: 77%

SMILES: CO[C@H]1C(=O)N2C(C(=O)N(C)CCC(=O)O)=C(COC(C)=O)CS(=O)(=O)[C@H]12
- Inhibition [16]: 33%
- Inhibition [17]: -1%
- k obs / 1 [3]: 500 M⁻¹ s⁻¹
- half-life [13]: 24 h
- Inhibition [10]: 80%
- Inhibition [18]: 39%

SMILES: CC[C@H]1C(=O)N2C(C(=O)OCc3ccc(C(=O)O)cc3)=C(COC(C)=O)CS(=O)(=O)[C@H]12
- Inhibition [20]: -32%
- k obs / 1 [3]: 5700 M⁻¹ s⁻¹
- half-life [13]: 40 h

SMILES: CO[C@H]1C(=O)N2C(C(=O)N(C)CC(=O)O)=C(CSc3nnnn3C)CS(=O)(=O)[C@H]12
- k obs / 1 [3]: 600 M⁻¹ s⁻¹

SMILES: CO[C@H]1C(=O)N2C(C(=O)N(C)CC(=O)OC(C)(C)C)=C(CSc3nnnn3CC(=O)O)CS(=O)(=O)[C@H]12
- Inhibition [5]: 20%
- Inhibition [8]: 91%
- Inhibition [9]: 59%
- k obs / 1 [3]: 20500 M⁻¹ s⁻¹
